According to ChEMBL document CHEMBL5154824, “Design and synthesis of multifunctional microtubule targeting agents endowed with dual pro-apoptotic and anti-autophagic efficacy” (Eur J Med Chem, 2022):
The source made the active and inactive calls. The calls are words filed in the database; no cut-off is given here.

How the values were obtained:
HeLa [1] = experiment: Induction of morphological changes in human HeLa cells assessed as golgi complex fragmentation at 1 uM incubated for 3 hrs by phalloidin staining based laser scanning confocal microscopic analysis; format: functional, cell-based
Procedure, shortened: (§1)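 HeLa cells in growth medium were treated at 1 or 10 μM, with BafA1 300 nM as reference, for 3 h. Cells were fixed in 4% PFA, stained with anti-GM130 for the Golgi and AF647-phalloidin for actin, and imaged by laser scanning confocal microscopy.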

HeLa [2] = experiment: Induction of morphological changes in human HeLa cells assessed as effect on actin cytoskeleton at 10 uM incubated for 3 hrs by phalloidin staining based laser scanning confocal microscopic analysis; format: functional, cell-based; procedure, shortened: as §1
HeLa [3] = experiment: Induction of morphological changes in human HeLa cells assessed as cell rounding at 10 uM incubated for 3 hrs by phalloidin staining based laser scanning confocal microscopic analysis; format: functional; procedure, shortened: as §1
[4] = Cytotoxicity against human SKGT4 cells assessed as inhibition of cell growth measured after 72 hrs by MTT assay; format: functional, cell-based; conditions: SKGT4, 72 h
Procedure, shortened: (§2)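 Oesophageal adenocarcinoma lines were exposed to at least 8 increasing concentrations for 72 h. Viability was measured by MTT. IC50 is the mean ± SD of at least three independent experiments.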

Albumin = Albumin (Bos taurus, UniProt P02769); experiment: Binding affinity to bovine serum albumin assessed as increase in fluorescence intensity; conditions: cattle
Procedure, shortened: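 Saturation assay: compound fixed at 1 μM was incubated with increasing amounts of BSA. Fluorescence was read with excitation at 350 nm and emission at 450 nm in a plate reader.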

OE19 = experiment: Cytotoxicity against human OE19 cells assessed as inhibition of cell growth measured after 72 hrs by MTT assay; format: functional, cell-based; conditions: OE19, 72 h; procedure, shortened: as §2
[5] = Ratio of IC50 for cytotoxicity against human […] assessed as inhibition of cell growth measured after 48 hrs to IC50 for cytotoxicity against human A2780 cells assessed as inhibition of cell growth measured after 48 hrs; format: functional
Procedure, shortened: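 MTT assay: cells exposed to increasing compound concentrations for 48 h. Lines were A2780 and its P-gp-overexpressing A2780AD counterpart, and HeLa and HeLa β3 (tubulin β3-overexpressing). IC50 is the mean ± SD of three independent experiments. R/S is the IC50 in the resistant line divided by that in the parental line.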

Ca9-22 = experiment: Induction of apoptosis in human Ca9-22 cells assessed as increase in apoptotic cells at 0.5 uM after 48 hrs by Annexin V-FITC/PI staining based flow cytometry method; format: functional, cell-based
Procedure, shortened: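 Ca9.22 or TR146 cells were seeded at 30×10^4 cells/mL and treated with 500 nM compound or 1% EtOH (v/v) vehicle for 48 h. Annexin V/PI staining was read by flow cytometry, gating 10,000 cells on vehicle-treated cells. Data are mean ± SEM (n = 3).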

A2780 = experiment: Cytotoxicity against human A2780 cells assessed as inhibition of cell growth measured after 48 hrs by MTT assay; format: functional, cell-based; conditions: A2780, 48 h
Procedure, shortened: (§3)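 MTT assay. Cells were exposed for 48 h to increasing concentrations of compound. Ovarian A2780 was paired with its P-gp-overexpressing A2780AD counterpart, and HeLa with HeLa β3, which overexpresses the tubulin β3 isotype. IC50 is the mean ± SD of three independent experiments.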

[6] = Cytotoxicity against human FLO-1 cells assessed as inhibition of cell growth measured after 72 hrs by MTT assay; format: functional, cell-based; conditions: FLO-1, 72 h; procedure, shortened: as §2
HeLa [7] = experiment: Induction of morphological changes in human HeLa cells assessed as increase in actin stress fibres at 10 uM incubated for 3 hrs by phalloidin staining based laser scanning confocal microscopic analysis; format: functional, cell-based; procedure, shortened: as §1
HeLa [8] = experiment: Induction of autophagy in human HeLa cells assessed as increase in number of autophagosomes formation at 10 uM measured after 3 hrs by immunofluorescence based laser scanning confocal microscopic analysis; format: functional, cell-based
Procedure, shortened: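 HeLa cells in growth medium were treated at 1 or 10 μM, with BafA1 300 nM as reference, for 3 h. Cells were fixed in ice-cold methanol, immunostained for LC3 (autophagosomes) and LAMP1, and imaged by laser scanning confocal microscopy.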

HeLa [9] = experiment: Cytotoxicity against human HeLa cells assessed as inhibition of cell growth measured after 48 hrs by MTT assay; format: functional, cell-based; procedure, shortened: as §3
Tubulin (Homo sapiens) = Tubulin (Homo sapiens) (UniProt P68371+Q9H4B7+P0DPH7+P68366+Q13509+Q71U36+P04350+Q3ZCM7+P07437+P68363+Q9BQE3+Q6PEY2+Q13885+Q9BVA1+Q9BUF5); experiment: Inhibition of tubulin (unknown origin) assembly measured at 5 uM by fluorescence assay; format: protein-complex assay

Albumin, sequence (P02769 whole entry): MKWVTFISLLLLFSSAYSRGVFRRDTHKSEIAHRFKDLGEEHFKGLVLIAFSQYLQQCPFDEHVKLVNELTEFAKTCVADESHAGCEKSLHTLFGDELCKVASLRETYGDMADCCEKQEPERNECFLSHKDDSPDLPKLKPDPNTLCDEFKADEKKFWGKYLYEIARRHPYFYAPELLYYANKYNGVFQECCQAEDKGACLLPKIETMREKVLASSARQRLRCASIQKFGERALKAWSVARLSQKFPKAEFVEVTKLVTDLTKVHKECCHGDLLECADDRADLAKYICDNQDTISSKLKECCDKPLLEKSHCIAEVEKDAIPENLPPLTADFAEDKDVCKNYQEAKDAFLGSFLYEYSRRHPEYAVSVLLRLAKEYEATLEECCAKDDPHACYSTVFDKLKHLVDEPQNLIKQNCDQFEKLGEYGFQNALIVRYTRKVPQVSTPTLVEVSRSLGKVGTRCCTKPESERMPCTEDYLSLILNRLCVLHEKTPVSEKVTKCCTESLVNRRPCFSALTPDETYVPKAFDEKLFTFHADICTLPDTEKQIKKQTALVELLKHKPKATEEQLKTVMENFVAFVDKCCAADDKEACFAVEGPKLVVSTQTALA

Compound | Activity (HeLa [1]) | Activity (HeLa [2]) | Activity (HeLa [3]) | IC50 [4] [nM] | Activity (Albumin) | IC50 (OE19) [nM] | Ratio IC50 [5] | Activity (Ca9-22) | IC50 (A2780) [nM] | IC50 [6] [nM] | Activity (HeLa [7]) | Activity (HeLa [8]) | IC50 (HeLa [9]) [nM] | inhibition (Tubulin (Homo sapiens)) [%]
O=C(OC1=C(c2cccc3ncccc23)Oc2cc3ccccc3cc2-n2cccc21)C1CCNCC1 | Active | Active | Active | – | – | – | – | – | – | – | – | – | – | –
CN1CCN(C(=O)OC2=C(c3cccc4ncccc34)Oc3cc4ccccc4cc3-n3cccc32)CC1 | – | – | – | 550 | Active | 730 | 0.67 | Active | 600 | 400 | Active | Active | 469 | 100
